Tested on: SK-OV-3 cells
Assay: Confocal microscopy on live cells
Type: cell-based, human
Conditions: F′-PEpYLGLD 5 μM alone, opti-MEM, 2 h, 37 °C
In short: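 SK-OV-3 seeded at 1 × 10^5 cells/well on coverslips overnight in EMEM, then rinsed with opti-MEM. Exposed to treatments in opti-MEM for 2 h at 37 °C, washed three times with PBS and mounted. Imaged by laser scanning confocal, 20× objective, sequential frame mode. Channels: FITC (ex 488, em 500–550 nm), DAPI (ex 405, em 425–475 nm), DIC.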

Substance: F′-PEpYLGLD
- intracellular fluorescence of F′-PEpYLGLD alone (confocal): No green fluorescence was observed
